Test results: ChEMBL document CHEMBL1127085, “Derivatives of 2-(dipropylamino)tetralin: effect of the C8-substituent on the interaction with 5-HT1A receptors” (J Med Chem, 1993)

Tests used:
[1] = molecular target: T1, 5-hydroxytryptamine receptor 1A (Rattus norvegicus, UniProt P19327); test: Binding affinity of 5-hydroxytryptamine 1A receptor using [3H]-8-OH-DPAT as radioligand.
T1 sequence (P19327 whole entry): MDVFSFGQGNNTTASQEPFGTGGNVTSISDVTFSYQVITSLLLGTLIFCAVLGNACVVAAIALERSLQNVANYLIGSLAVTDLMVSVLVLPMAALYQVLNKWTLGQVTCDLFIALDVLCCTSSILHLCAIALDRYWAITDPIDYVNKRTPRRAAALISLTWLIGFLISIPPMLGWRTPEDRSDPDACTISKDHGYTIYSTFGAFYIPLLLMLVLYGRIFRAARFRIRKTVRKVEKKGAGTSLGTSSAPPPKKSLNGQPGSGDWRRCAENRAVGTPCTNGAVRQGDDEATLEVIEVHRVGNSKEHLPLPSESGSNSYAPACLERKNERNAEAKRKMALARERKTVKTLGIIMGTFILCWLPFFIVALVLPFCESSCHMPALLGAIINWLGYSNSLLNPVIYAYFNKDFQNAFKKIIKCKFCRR
In short: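 Membranes from cortex and hippocampus of male Sprague-Dawley rats, pooled from at least six rats, preincubated with 10 µM pargyline. Assay used 2 nM [3H]-8-OH-DPAT, test compound at 1-300 nM and 5 mg/mL tissue in 50 mM Tris-HCl with 4.0 mM CaCl2 and 5.7 mM ascorbate, pH 7.5. Incubated 10 min at 37 °C, filtered on GF/B, scintillation counted.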

[2] = molecular target: T2, 5-hydroxytryptamine receptor 1A (Rattus norvegicus) (UniProt P19327); test: Number of rats displaying the 5-HT syndrome or leaving the cage out of the number of rats tested; format: functional
T2 sequence (whole entry): T1 sequence (P19327 whole entry)

[3] = molecular target: T3, Dopamine receptor (Rattus norvegicus) (UniProt P25115+P19020+P30729+P18901+P61169); test: Effect of accumulation of DOPA in rat striatum at the dose of 32 umol/kg; format: functional, tissue-based
In short: (§1)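 Test compound given sc in 0.9% NaCl. NSD 1015 (287 µmol/kg sc) given 30 min later to inhibit aromatic L-amino acid decarboxylase; rats decapitated after a further 30 min. Hippocampus and striatum stored at -40 °C for up to 1 week. Perchloric acid homogenates with α-methyl-5-hydroxytryptophan internal standard; 5-HTP and DOPA measured by HPLC-EC. Percent of control, means ± SEM; ANOVA with Tukey test.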

[4] = molecular target: T2, 5-hydroxytryptamine receptor 1A (Rattus norvegicus); test: Induction of clear-cut 5-HT motor syndrome in reserpine (5 mg/Kg, sc) pretreated rats at the dose of 32 uM/Kg; format: functional, organism-based
[5] = molecular target: T2, 5-hydroxytryptamine receptor 1A (Rattus norvegicus); test: Effect of 5-HT accumulation in rat hippocampus at the dose of 32 umol/kg (p<0.01); format: functional, tissue-based; in short: as §1
[6] = molecular target: T2, 5-hydroxytryptamine receptor 1A (Rattus norvegicus); test: 5-HT (serotonin) turnover in rat hippocampus; format: functional, tissue-based
In short: (§2)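 Rats given compound sc in 0.9% NaCl (screening dose typically 32 µmol/kg); decapitated about 30 min after dosing. Hippocampus and corpus striatum dissected and frozen. Perchloric acid homogenates analysed by HPLC with electrochemical detection. Turnover taken as 5-HIAA/5-HT or DOPAC/DA, expressed as percent of saline control. Means ± SEM; n = 5-7 controls, 4-6 treated. ANOVA with Tukey test.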

Rattus norvegicus [7] = test: Induction of clear-cut 5-HT motor syndrome in normal rats at the dose of 32 uM/Kg; format: functional
Rattus norvegicus [8] = test: Change in body temperature of rats upon administration after 30 minutes; format: functional
In short: (§3)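 Colonic temperature taken with an electrical thermometer probe 3.5 cm deep, before and 30 min after sc injection in saline. Change reported in °C as mean ± SEM; animal numbers as in the cage-leaving test. ANOVA with Tukey test.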

[9] = molecular target: T3, Dopamine receptor (Rattus norvegicus); test: Dopamine (DA) turnover in rat corpus striatum; format: functional, tissue-based; in short: as §2
[10] = molecular target: T2, 5-hydroxytryptamine receptor 1A (Rattus norvegicus); test: Induction of clear-cut 5-HT motor syndrome in reserpine (5 mg/kg, sc) pretreated rats at the dose of 32 micro mol/kg; format: functional, organism-based
Rattus norvegicus [11] = test: Change in body temperature of rats upon administration after 30 minutes (p<0.01); format: functional; in short: as §3
[12] = molecular target: T2, 5-hydroxytryptamine receptor 1A (Rattus norvegicus); test: Induction of clear-cut 5-HT motor syndrome in normal rats at the dose of 32 micro mol/kg; format: functional
Rattus norvegicus [13] = organism: Rattus norvegicus; test: Dopamine (DA) turnover in rat corpus striatum (p<0.01); format: functional; in short: as §2
Rattus norvegicus [14] = test: Antagonistic effect on 5-HT syndrome or behavior of rat induced by (R)-8-hydroxy-DPAT at the dose of 32 and 1.0 umol/kg; format: functional
In short: (§4)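 Compound (32 µmol/kg sc) or saline injected 10 min before (R)-8-OH-DPAT (1.0 µmol/kg sc). Flat body posture, forepaw treading and hindlimb abduction scored during 30 min of observation. Results as number of rats showing the behaviour out of number tested; Fisher's exact probability test.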

Rattus norvegicus [15] = test: Antagonistic effect on body temperature of rat induced by (R)-1 at the dose of 32 and 1.0 umol/kg of compound (R)-1; format: functional
In short: (§5)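 Compound (32 µmol/kg sc) or saline injected 10 min before (R)-8-OH-DPAT (1.0 µmol/kg sc). Colonic temperature taken before injection and 30 min later; result is the change from the preinjection value. One-way ANOVA with Tukey HSD test.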

Rattus norvegicus [16] = test: Antagonistic effect on 5-HT syndrome or behavior of rat at the dose of 32 umol/kg with saline; format: functional; in short: as §4
Rattus norvegicus [17] = test: Antagonistic effect on body temperature of rat induced by (R)-1 at the dose of 32 umol/kg with saline; format: functional; in short: as §5
Rattus norvegicus [18] = test: Induction of clear-cut 5-HT motor syndrome in reserpine (5 mg/Kg, sc) pretreated rats at the dose of 10 uM/Kg; format: functional
Rattus norvegicus [19] = test: Induction of clear-cut 5-HT motor syndrome in normal rats at the dose of 10 uM/Kg; format: functional
[20] = molecular target: T2, 5-hydroxytryptamine receptor 1A (Rattus norvegicus); test: Antagonistic effect on 5-HT syndrome or behavior of rat induced by (R)-1 at the dose of 32 and 1.0 umol/kg of compound (R)-1; format: functional; in short: as §4
Rattus norvegicus [21] = test: Effect of DOPA accumulation in rat striatum at the dose of 32 umol/kg; format: functional; in short: as §1
[22] = molecular target: T2, 5-hydroxytryptamine receptor 1A (Rattus norvegicus); test: 5-HT (serotonin) turnover in rat hippocampus (p<0.01); format: functional, tissue-based
In short: (§6)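 Rats dosed sc (screening dose typically 32 µmol/kg, in 0.9% NaCl, 2 mL/kg); decapitated 5-10 min after the 30-min rating, […]. Hippocampus dissected and frozen. 5-HIAA/5-HT ratio measured by HPLC with electrochemical detection (+0.85 V) after perchloric acid homogenisation. Reported as percent of saline control, mean ± SEM, n = 4-6 per group; ANOVA with Tukey test.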

Rattus norvegicus [23] = organism: Rattus norvegicus; test: Dopamine (DA) turnover in rat corpus striatum (p<0.05); format: functional; in short: as §2
Rattus norvegicus [24] = test: Induction of clear-cut 5-HT motor syndrome in normal rats at the dose of 30 micro mol/kg; format: functional
[25] = molecular target: T2, 5-hydroxytryptamine receptor 1A (Rattus norvegicus); test: 5-HT (serotonin) turnover in rat hippocampus (p<0.05); format: functional, tissue-based; in short: as §6
Rattus norvegicus [26] = test: Induction of clear-cut 5-HT motor syndrome in normal rats at the dose of 10 micro mol/kg; format: functional
Rattus norvegicus [27] = test: Effect of accumulation of DOPA in rat striatum at the dose of 0.32 umol/kg (p<0.01); format: functional; in short: as §1
Rattus norvegicus [28] = test: Induction of clear-cut 5-HT motor syndrome in reserpine (5 mg/kg, sc) pretreated rats at the dose of 10 micro mol/kg; format: functional
Rattus norvegicus [29] = test: Effect of DOPA accumulation in rat striatum at the dose of 0.32 umol/kg (p<0.01); format: functional; in short: as §1
Rattus norvegicus [30] = test: Induction of clear-cut 5-HT motor syndrome in normal rats at the dose of 32 umol/kg; format: functional

CCCN(CCC)[C@@H]1CCc2cccc(C(=O)c3ccccc3)c2C1
Ki [1]: 4.6 nM | No. of rats [2]: 0 | Accumulation [3]: 69 | Behavioral effect [4]: 4 | Accumulation [5]: 56 | Turnover [6]: 74 | Behavioral effect (Rattus norvegicus [7]): 4 | Temperature (Rattus norvegicus [8]): -3.3 | Turnover [9]: 122

CCCN(CCC)[C@H]1CCc2ccccc2C1
No. of rats [2]: 5 | Behavioral effect [10]: 0 | Turnover [6]: 104 | Temperature (Rattus norvegicus [11]): -1.6 | Behavioral effect [12]: 5 | Turnover (Rattus norvegicus [13]): 62

CCCN(CCC)C1CCc2cccc(OS(=O)(=O)C(F)(F)F)c2C1 (racemic)
Behavioral effect [10]: 0

CCCN(CCC)[C@H]1CCc2c(F)ccc(O)c2C1
Effect (Rattus norvegicus [14]): 0 | Temperature (Rattus norvegicus [15]): -0.76 | Effect (Rattus norvegicus [16]): 0 | Temperature (Rattus norvegicus [17]): -0.02

CCCN(CCC)[C@@H]1CCc2cccc(C(=O)OC)c2C1
No. of rats [2]: 0 | Turnover [6]: 63 | Behavioral effect (Rattus norvegicus [18]): 4 | Behavioral effect (Rattus norvegicus [19]): 4 | Temperature (Rattus norvegicus [8]): -2.3 | Turnover [9]: 90

CCCN(CCC)C1CCc2cccc(C)c2C1 (racemic)
Ki [1]: 42 nM

CCCN(CCC)[C@H]1CCc2cccc(-c3ccccc3)c2C1
No. of rats [2]: 4 | Temperature (Rattus norvegicus [15]): -2.58 | Behavioral effect [10]: 0 | Turnover [6]: 98 | Effect [20]: 4 | Behavioral effect [12]: 0 | Temperature (Rattus norvegicus [8]): 0.6 | Turnover [9]: 99

CCCN(CCC)C1CCc2cccc(C(=O)OC)c2C1 (racemic)
Ki [1]: 2.4 nM | Accumulation [3]: 81 | Behavioral effect [4]: 4 | Accumulation (Rattus norvegicus [21]): 59

CCCN(CCC)C1CCc2cccc(C(=O)c3ccccc3)c2C1 (racemic)
Ki [1]: 2.8 nM

CCCN(CCC)[C@@H]1CCc2cccc(OC)c2C1
Turnover [22]: 66 | No. of rats [2]: 0 | Turnover (Rattus norvegicus [23]): 70 | Behavioral effect (Rattus norvegicus [24]): 4 | Temperature (Rattus norvegicus [11]): -1.5

CCCN(CCC)[C@H]1CCc2cccc(O)c2C1
Turnover [25]: 72 | No. of rats [2]: 0 | Behavioral effect (Rattus norvegicus [26]): 4 | Accumulation (Rattus norvegicus [27]): 94 | Temperature (Rattus norvegicus [11]): -2 | Behavioral effect (Rattus norvegicus [28]): 5 | Turnover [9]: 106 | Accumulation (Rattus norvegicus [29]): 94

CCCN(CCC)C1CCc2cccc(C#N)c2C1 (racemic)
Ki [1]: 26 nM | Behavioral effect [4]: 3

CCCN(CCC)[C@H]1CCc2cccc(OC)c2C1
Turnover [25]: 80 | No. of rats [2]: 0 | Behavioral effect [12]: 4 | Temperature (Rattus norvegicus [8]): -1.5 | Turnover [9]: 79

CCCN(CCC)[C@H]1CCc2cccc(OS(=O)(=O)C(F)(F)F)c2C1
No. of rats [2]: 1 | Behavioral effect (Rattus norvegicus [30]): 0 | Temperature (Rattus norvegicus [15]): -3.18 | Turnover [6]: 84 | Effect [20]: 4 | Temperature (Rattus norvegicus [8]): 0.5 | Turnover [9]: 104

C#Cc1cccc2c1C[C@@H](N(CCC)CCC)CC2
Ki [1]: 16 nM | Turnover [22]: 66 | No. of rats [2]: 0 | Accumulation [3]: 95 | Behavioral effect [10]: 4 | Accumulation [5]: 31 | Temperature (Rattus norvegicus [11]): -2.8 | Behavioral effect [12]: 4 | Turnover [9]: 82
